Assay outcomes deposited in PubChem BioAssay by several laboratories.
Runt-SMMHC FRET = inhibitors of RUNX1 Runt–CBFb-SMMHC binding, primary screen, biochemical, FRET, Cerulean-Runt, Venus-CBFb-SMMHC, uHTS. Runt-related transcription factor 1 (Homo sapiens) + Core-binding factor subunit beta …. Cerulean-Runt/Venus-CBFb-SMMHC FRET ratio 530/480, 1 h. inhibition, % at 20 µM. 220,000 tested, 0.74% active;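 active = mean inhibition across duplicate retests at 20 µM reaching about 50%, limit read from the data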;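 note: 0% = DMSO wells and 100% = wells with excess untagged CBFb-SMMHC; inhibitors lower the FRET ratio by blocking Runt binding to CBFb-SMMHC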
RanGTP-Impb inh = inhibitors of RanGTP-importin-beta interaction, primary screen, biochemical, FRET, CFP-Ran, YFP-importin-beta, homogeneous. inhibition, % (concentration not given with the values). Ran GTPase (GTP-bound) - importin-beta complex. cell-free CFP-Ran/YFP-importin-beta FRET ratio. 300,000 tested, 1.1% active. AID 2216, 2009;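 active = more than half of the replicate wells show a fall in the fluorescence ratio signal beyond about 16%, limit read from the data, passing the limit was not always enough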;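 note: 0% = DMSO wells and 100% = Ran loaded with GDP instead of GTP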
Hck Nef HTS = inhibitors of Nef-activated human Hck kinase, primary screen, biochemical, Z-Lyte FRET, 384-well, Hck-YEEI | Tyrosine-protein kinase HCK (Homo sapiens), P08631 | Recombinant Hck-YEEI plus Nef, Z-Lyte FRET kinase assay | inhibition, % at 20 µM | 220,000 tested, 0.68% active;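 active = Hck-Nef kinase inhibition above about 50%, limit read from the data; inactive = inhibition below that limit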;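 note: 0% = DMSO with Hck plus Nef and 100% = Hck alone without Nef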
Target sequence (P08631 whole entry, looked up): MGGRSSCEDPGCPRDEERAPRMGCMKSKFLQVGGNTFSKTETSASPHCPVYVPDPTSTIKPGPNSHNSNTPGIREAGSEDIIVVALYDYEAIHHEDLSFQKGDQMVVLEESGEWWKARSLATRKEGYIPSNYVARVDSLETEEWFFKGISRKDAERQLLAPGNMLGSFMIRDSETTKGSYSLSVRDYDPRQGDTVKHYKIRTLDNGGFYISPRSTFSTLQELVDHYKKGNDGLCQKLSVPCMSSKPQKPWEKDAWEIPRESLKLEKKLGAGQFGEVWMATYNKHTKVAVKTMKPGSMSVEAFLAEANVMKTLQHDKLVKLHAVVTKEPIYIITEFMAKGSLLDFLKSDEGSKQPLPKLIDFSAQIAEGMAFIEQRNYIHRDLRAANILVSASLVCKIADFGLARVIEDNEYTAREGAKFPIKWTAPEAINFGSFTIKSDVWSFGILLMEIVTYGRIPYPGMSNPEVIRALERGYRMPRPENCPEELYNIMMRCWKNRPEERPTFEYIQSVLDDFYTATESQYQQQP
p97 inhibitor = inhibitors of human p97 ATPase, primary screen, biochemical | recombinant p97 ATPase, Kinase-Glo ATP luminescence, 3 h | inhibition, % at 8 µM | 220,000 tested, 0.42% active | AID 1481, 2009; in the data active = inhibition above about 15%;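 note: 0% = DMSO vehicle and 100% = wells lacking enzyme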
TbHK1 inh = Trypanosoma brucei hexokinase 1 inhibitors, primary screen, biochemical, G6PDH-coupled NADH absorbance, MLSCN library; recombinant TbHK1, G6PDH-coupled NADH A340; AID 1430, 2008; inhibition, % at 10 µM; hexokinase 1 [Trypanosoma brucei]; 220,000 tested, 0.11% active;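 active = inhibition of 50% or more in the single-dose primary screen; inactive = inhibition below 50%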
Runt-CBFb FRET = inhibitors of RUNX1 Runt–CBFb binding, primary screen, biochemical, FRET, Cerulean-Runt, Venus-CBFb, uHTS; Runt-related transcription factor 1 (Homo sapiens) + Core-binding factor subunit beta …; Cerulean-Runt/Venus-CBFb FRET ratio 530/480, 1 h; inhibition, % at 20 µM; 220,000 tested, 0.46% active; AID 1496, 2009;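 active = inhibition over about 50% at 20 µM in the single-dose screen, limit read from the data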;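 note: 0% = DMSO wells and 100% = excess unlabeled CBFb competitor control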
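Doses: 20 µM compound in 1% DMSO | Material: Cerulean-labeled Runt domain protein | Amount: Each fluorescent fusion protein 100 nM | Schedule: Two 1 h room-temperature incubations shielded from light | Measured by: FRET fluorescence | Evaluation: Loss of energy transfer signal | Controls: Unlabeled CBFb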
Starred values were filed as active, the others as inactive; x = no result given; + = active, no number. Compounds with a hit are over-represented: about 2.1% of the library has one in this group of screens.

SMILES | Runt-SMMHC FRET | RanGTP-Impb inh | Hck Nef HTS | p97 inhibitor | TbHK1 inh | Runt-CBFb FRET
CCOC(=O)N1CCN(Cc2cc(Cl)c3cccnc3c2O)CC1 | -6.2 | 44.4* | 17.4 | -2.7 | -12.9 | 3.9
CCc1cc[n+](-c2nc3ccccc3nc2[N-]S(=O)(=O)c2ccc(Br)s2)cc1 | 69.1* | 40.6* | 0.3 | 4.6 | -12.1 | -9.3
CC1(C(=O)O)Sc2[nH]c(=O)sc2C2c3ccccc3OC(=O)C21 (configuration not stated) | 2.1 | 47.8* | -0.6 | 6.3 | -8.3 | 12.6
COc1cccc(C=Nc2ccccc2C(=O)Nc2nccs2)c1OC | 51.5* | 10.3 | 6.5 | 3.2 | -1.3 | 23.7
CC(Sc1nc2ncc(Cl)cc2[nH]1)C(=O)Nc1ccc(C(N)=O)cc1 (configuration not stated) | x | 1.6 | x | x | x | x
Fc1cccc(CN2CCN(Cc3nc(CCc4ccccc4)no3)CC2)c1 | 2.1 | 3.1 | 10.4 | -3.7 | 0.8 | -1.9
C=CCNc1nc(N2CCCCC2)c(C#N)c2c1CN(Cc1ccccc1)CC2 | 0.4 | 51.8* | 1.0 | 3.0 | 1.3 | 10.0
C=C(C)CSc1cc(C)c(C#N)c2nc3ccccc3n12 | 37.2 | 56.0* | 7.5 | 5.9 | -4.2 | 12.3
COc1ccc(-n2c3nc4ccccc4nc3c3c(=N)oc(C)nc32)cc1 | 128.7* | 6.8 | 27.9 | 2.9 | -11.0 | 65.5*
CCCCn1nc(NC(=O)c2cccs2)c2cc3ccccc3nc21 | 63.4* | 73.5* | 12.6 | -1.4 | 1.5 | 25.6
Oc1c(N=Nc2ccccc2)sc2ccccc12 | -10.3 | 28.7* | 18.4 | -8.6 | -1.5 | -6.1
Cc1cc(C(=O)O)cc(S(=O)(=O)NNC(=O)c2cccs2)c1C | x | -1.2 | x | x | x | x
COc1ccc(/C=C/C(=O)c2ccc(Cl)cc2)c(OC)c1 | -5.5 | 20.5* | 1.4 | 2.2 | 1.8 | -2.1
CCCC(=Nc1ccccc1OC)C1=C(O)CC(c2ccccc2)CC1=O (configuration not stated) | 3.1 | -0.3 | 1.9 | -5.3 | -10.1 | -0.6
Cc1cccc(/C=C(\C(=O)C(=O)O)c2ccc3ccccc3n2)c1 | 73.1* | 28.5* | 39.7 | 6.5 | 1.0 | 23.7
O=c1c2ccccc2oc2cc(NCCCN3CCOCC3)ccc12 | x | 45.6* | x | x | x | x
COCCCN1CC(=O)N2Cc3[nH]c4ccccc4c3C[C@H]2C1=O | x | 0.2 | x | x | x | x
COc1ccc(-c2nc3ccc(C(=O)NCC(OC)OC)cc3nc2-c2ccc(OC)cc2)cc1 | 2.8 | 15.5* | 7.9 | -3.9 | -5.7 | 4.1
CCCCn1c2nc3ccccc3nc2c2c(=O)n(-c3ccccc3)cnc21 | 7.5 | 2.1 | 1.6 | -2.2 | -2.6 | -6.1
Cc1cccn2c(=O)c3cc(S(=O)(=O)c4ccccc4)c(=N)n(Cc4ccc(F)cc4)c3nc12 | x | -1.9 | x | x | x | x
O=C(O)CCCN1C(=O)C2C3CC(C2C1=O)C1C(c2ccccc2)c2sc(=O)[nH]c2SC31 (configuration not stated) | 15.4 | 7.5 | -75.7 | 1.6 | 1.1 | 13.6
O=C1C2C3CCC(O3)C2C(=O)N1c1cccc(O)c1 (configuration not stated) | x | 33.2* | x | x | x | x
O=C(Nc1ccc(Cl)c(Cl)c1)Nc1nnc(-c2ccncc2)s1 | -1.7 | x | 56.3* | -2.2 | 41.2 | 2.1
COCCCn1c(C(=O)NCCC2=CCCCC2)cc2c(=O)n3cccc(C)c3nc21 | x | -2.1 | x | x | x | x
COc1cc(-c2nc(-c3ccc4c(c3)-c3ccccc3S4(=O)=O)c(-c3ccccc3)[nH]2)cc(OC)c1OC | -108.1 | -6.6 | -25.8 | 4.8 | -4.4 | -53.0
C=CCNC(=O)/C(C#N)=C/c1c(N2CCCCCC2)nc2ccccn2c1=O | x | 3.8 | x | x | x | x
COC(=O)c1ccc(Oc2c(C(F)(F)F)oc3c(CN4CCN(C)CC4)c(O)ccc3c2=O)cc1 | -30.7 | 39.2* | -1.1 | 5.4 | -17.9 | -9.4
